# Test results taken from PMC10610910 (Science Advances, 2023).
# T1: HSF2BP (Homo sapiens, UniProt O75031)
# T1 sequence (O75031 1-334): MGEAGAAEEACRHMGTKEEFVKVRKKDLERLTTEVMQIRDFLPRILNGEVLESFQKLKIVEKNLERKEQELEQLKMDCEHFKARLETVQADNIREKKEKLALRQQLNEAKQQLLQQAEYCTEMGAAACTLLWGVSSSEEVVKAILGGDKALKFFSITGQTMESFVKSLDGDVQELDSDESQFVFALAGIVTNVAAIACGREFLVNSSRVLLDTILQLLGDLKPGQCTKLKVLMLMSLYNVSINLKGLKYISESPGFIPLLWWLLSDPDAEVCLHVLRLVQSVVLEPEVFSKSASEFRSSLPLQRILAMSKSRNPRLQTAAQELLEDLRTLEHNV
# Key:
# [1] = SEC-MALS molecular mass / oligomeric state; type: physicochemical; conditions: 25 mM tris-HCl pH 7.5, 250 mM NaCl, 5 mM β-mercaptoethanol, n = 2
# SEC-SAXS of free HSF2BP = type: physicochemical
# How it was run: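 Free HSF2BP was loaded at 6 mg/ml onto a BIOSEC 3 column in 25 mM tris-HCl pH 7.5, 250 mM NaCl, 5 mM β-mercaptoethanol, with synchrotron scattering recorded every second during elution. Curves across the elution peak were summed. P(r) was derived so that its Fourier transform fits the SAXS curve.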
# HSF2BP [2] = biological target: T1, HSF2BP; experiment: Mass photometry; type: physicochemical; conditions: 25-100 nM
# HSF2BP [3] = biological target: T1, HSF2BP; experiment: Scanning force microscopy; type: physicochemical; conditions: SFM on mica, in air; HSF2BP at 12 nM
# How it was run: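 HSF2BP was diluted 10,000-fold to 12 nM in 25 mM tris-HCl pH 7.5, 250 mM NaCl, 5 mM β-mercaptoethanol. It was deposited for 30 s on freshly cleaved mica, rinsed with water, dried under filtered air, and imaged in air by SFM. Particle volume distributions were obtained by kernel density analysis.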
# HeLa cells = type: cell-based, human; conditions: HeLa stably producing the protein; MMC, cisplatin, talazoparib
# How it was run: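 HeLa cells in DMEM with 10% fetal calf serum were stably co-transfected (PiggyBac) with GFP-HSF2BP and/or Flag-BRME1 variants, then selected with puromycin (1.5 μg/ml) and G418 (800 μg/ml) for 8 days; mixed populations were used. Seeded 100–1000 cells/well in technical duplicates, drugs added next day: MMC 2 h, cisplatin or talazoparib overnight. Coomassie-stained colonies counted on day 10.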
# [4] = system: interstrand crosslink repair (pICL) in Xenopus egg extract; conditions: Xenopus and human HSF2BP, ref [24]; cited from earlier work
# endogenous Xenopus BRCA2 = conditions: Xenopus egg extract; ref [24]; cited from earlier work
# DNA = conditions: ref [23]; cited from earlier work
molecule,measurement,setting,value
"HSF2BP: human HSF2BP, full-length wild type; GFP-HSF2BP in HeLa cells (protein, left off: His6, end not stated, cleaved) MGEAGAAEEACRHMGTKEEFVKVRKKDLERLTTEVMQIRDFLPRILNGEVLESFQKLKIVEKNLERKEQELEQLKMDCEHFKARLETVQADNIREKKEKLALRQQLNEAKQQLLQQAEYCTEMGAAACTLLWGVSSSEEVVKAILGGDKALKFFSITGQTMESFVKSLDGDVQELDSDESQFVFALAGIVTNVAAIACGREFLVNSSRVLLDTILQLLGDLKPGQCTKLKVLMLMSLYNVSINLKGLKYISESPGFIPLLWWLLSDPDAEVCLHVLRLVQSVVLEPEVFSKSASEFRSSLPLQRILAMSKSRNPRLQTAAQELLEDLRTLEHNV",apparent molar mass,[1],136 ± 7 kDa
same,maximal distance,SEC-SAXS of free HSF2BP; P(r),250 Å
same,molar mass (I(0)),"SEC-SAXS of free HSF2BP; protein ~50 to 60 μM, pH 7.5, 293.15 K",156 ± 21 kDa
same,"effect on / state of HSF2BP oligomers, in words",HSF2BP [2],"at 25 nM, it is a mix of dimers and tetramers"
same,"particle volume, larger peak",HSF2BP [3],~190 nm^3
same,"particle volume, smaller peak",HSF2BP [3],around 95 nm^3
same,"effect on cell resistance to DNA damage, in words",HeLa cells,sensitized cells to DNA damage
same,"effect on crosslink repair, in words",[4],inhibit replication-dependent restoration of the genetic information at the crosslink
same,"effect on BRCA2, in words",endogenous Xenopus BRCA2,leads to DNA crosslink-dependent proteasomal degradation of BRCA2
same,"affinity for DNA, in words",DNA,no detectable affinity for DNA
